M5 PAM: CHRM5 positive allosteric modulation; activation, % at 3 µM; CHO-K1 hM5, Fluo-8 calcium, ACh EC20 PAM; 0% = ACh EC20, 100% = ACh EC100; hit rate 0.3% among 360,000;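 active means activation above the run cutoff, the mean activation of all test compounds plus 3 SD, cut at about 18% in these data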
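Probe or stimulus: acetylcholine, EC20 level; Assay system: human M5 receptor in CHO-K1 cells; Schedule: compound preincubation 140 s before EC20 acetylcholine addition; Technique: intracellular calcium via Fluo-8 fluorescence; Dosing: single-point, 3 µM nominal; Read-out basis: percent activation from peak-over-basal fluorescence ratio, scaled EC20-to-EC100 acetylcholine; Repeats: one well per compound, no replicates.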
M4 ag: CHRM4 agonism in calcium assay; P08173; CHO-K1 hM4/Gqi5, Fluo-8 calcium fluorescence; vehicle 0%, full acetylcholine response 100%; activation, % at 3 µM; hit rate 0.14% among 360,000; AID 624127;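 active means activation above the run mean over all test wells plus 3 SD, cut at about 32% in these data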;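 further: peak over basal fluorescence ratio per well then scaled between controls; 0% = DMSO wells and 100% = acetylcholine at EC100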
Target sequence (P08173 whole entry, looked up): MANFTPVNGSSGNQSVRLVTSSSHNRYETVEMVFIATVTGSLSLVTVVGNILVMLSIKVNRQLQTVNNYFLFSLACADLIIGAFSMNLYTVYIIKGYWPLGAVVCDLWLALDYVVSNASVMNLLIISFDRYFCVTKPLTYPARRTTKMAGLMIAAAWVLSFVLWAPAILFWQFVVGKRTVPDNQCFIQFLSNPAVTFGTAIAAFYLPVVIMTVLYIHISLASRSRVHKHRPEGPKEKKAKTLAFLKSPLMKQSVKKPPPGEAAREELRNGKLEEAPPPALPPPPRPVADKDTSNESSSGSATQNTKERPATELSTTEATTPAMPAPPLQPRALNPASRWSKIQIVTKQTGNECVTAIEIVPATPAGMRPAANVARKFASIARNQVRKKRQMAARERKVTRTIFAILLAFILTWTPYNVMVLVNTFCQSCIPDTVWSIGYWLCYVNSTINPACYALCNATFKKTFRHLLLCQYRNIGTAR
M4 PAM: CHRM4 positive allosteric modulation | P08173 | CHO-K1 hM4/Gqi5, Fluo-8 calcium fluorescence, ACh EC20; 0% = ACh EC20, 100% = maximal ACh | activation, % at 3 µM | hit rate 0.4% among 360,000;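 active means activation above its plate's cutoff, the mean activation of sample wells plus 3 SD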
CHRM4 antagonist: blocks acetylcholine activation of human M4 receptor. hit rate 0.73% among 360,000. AID 624125. CHO-hM4 cells, ACh EC80, Fluo-8 calcium fluorescence. P08173. inhibition, % at 3 µM;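 active means inhibition above its plate's cutoff, the mean inhibition of sample wells plus 3 SD, cut at about 27% in these data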;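 further: 0% = acetylcholine EC80 with DMSO and 100% = DMSO without agonist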
M5 ag: CHRM5 agonism in calcium assay; hit rate 0.19% among 360,000; activation, % at 3 µM; CHO-K1 hM5 cells, Fluo-8 calcium fluorescence; 0% DMSO wells, 100% maximal acetylcholine response; P08912;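 active means activation above the run's mean over test compounds plus 3 SD, cut at about 23% in these data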;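 further: signal is peak over basal fluorescence ratio across the kinetic read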
CHRM5 antagonist: antagonists of human muscarinic M5 receptor (CHRM5); P08912; CHO-hM5 cells, Fluo-8 calcium fluorescence, ACh EC80; inhibition, % at 3 µM; hit rate 0.59% among 360,000;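 active means inhibition above a per-plate cutoff, the mean of that plate's test compounds plus 3 SD, cut at about 27% in these data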;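 further: 0% = acetylcholine EC80 with DMSO and 100% = DMSO without agonist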
* hit, by the source's call. Only some compounds are listed: those with a hit (about 1.8% of all), similar ones and a draw of the others.

SMILES	M5 PAM	M4 ag	M4 PAM	CHRM4 antagonist	M5 ag	CHRM5 antagonist
CCOc1ccc(NC(C(=O)Nc2cccc(C(C)=O)c2)c2ccccc2)cc1 (configuration not stated)	-3.3	2.8	-6.0	-1.5	-3.6	3.6
c1csc(CCCN2CCCCC2)c1	2.5	1.1	5.1	-1.9	-9.0	-1.7
CCN1C(=O)[C@H]2[C@@H](c3ccc(C)cc3)N3C(=O)N(c4ccc(OC)cc4)C(=O)[C@@]3(Cc3ccc(Cl)cc3)[C@H]2C1=O	4.8	4.0	31.2*	-11.5	1.0	-1.1
COCCCNc1c2c3c(cccc3[nH]c1=O)C(=O)c1ccccc1-2	-25.9	305.4*	-17.6	52.8*	93.9*	41.0*
OC[C@@H]1CN(Cc2ccncc2)C[C@H](n2cnc3c(NCc4ccco4)ncnc32)O1	-3.1	0.9	2.0	-7.8	1.0	1.4
CC1CCN(Cc2ccc(NC(=O)C3CCN(c4nnc(-n5cccc5)s4)CC3)cc2)CC1	-5.3	4.6	-16.1	33.3*	-5.1	-4.4
O=C(Nc1nnc(-c2ccco2)o1)C1CC1	22.9*	2.4	12.8	-4.1	6.0	-7.7
Cc1ccc(C)c(-n2sc3ccc(F)cc3c2=O)c1	-5.0	33.2*	-7.2	10.2	20.7	7.6
CC(CCc1ccc(O)cc1)N1CCC(Oc2ccc(C(=O)N3CCCC3)cc2)CC1 (configuration not stated)	-13.6	0.2	-14.8	20.5	-7.4	13.1
NC(Cc1ccc(F)cc1)c1csc(Nc2ccc(C(=O)c3ccccc3)cc2)n1 (configuration not stated)	8.1	23.9	-3.3	8.9	7.2	-0.7
CCC1CCCCN1CCCNC(=O)c1ccc2c(c1)N(Cc1ccc(F)cc1)C(=O)c1ccccc1S2=O (configuration not stated)	-8.7	2.2	-13.9	29.4*	-10.8	5.7
N#CC(c1ccc(O)cc1)N1CCN(C(C#N)c2ccc(O)cc2)CC1 (configuration not stated)	16.2	2.2	5.3	-16.5	-0.5	-3.4
O=C(Nc1nnc(SCCC2OCCO2)s1)C1CC(=O)N(c2ccccc2)C1 (configuration not stated)	-0.3	3.5	-2.7	-7.8	-0.6	-4.7
Cc1ccc(Oc2ccc(OCC(=O)Nc3ccncc3)cc2)cc1	-12.3	12.2	-13.4	17.9	5.7	34.2*
Cc1cc2c(cc1S(=O)(=O)N(C)c1ccccc1)n(C)c(=O)n2C	-4.5	-2.3	-17.1	98.7*	2.7	7.6
CCc1nc2ccc(C(=O)NCc3ccc(OC)cc3)cn2c1N(C)Cc1ccc(OC)cc1	-13.1	6.5	-12.4	12.9	-3.3	-1.0
Cc1cccc(Nc2nc(-c3c(C)nc4ccccn34)cs2)c1	-20.7	19.5	-11.2	31.3*	2.5	34.8*
Cc1ccc2c(c1)C(c1ccc(F)cc1)N(C(=O)c1ccccc1Br)CC(=O)N2 (configuration not stated)	-3.2	13.6	-17.5	65.7*	0.7	2.3
OC1(c2cccs2)CN(c2ccc(Cl)cc2)C2=[N+]1CCCS2 (configuration not stated)	2.6	1.2	2.3	-1.1	-4.5	10.6
CCC(C)Sc1cccc(-c2nc3cnccn3c2NC2CCCCC2)c1 (configuration not stated)	4.2	-2.1	-10.9	26.4*	3.8	7.3
CCN(CC)C(=O)C1CCN(Cc2ccc(Br)cc2)CC1	10.5	1.9	23.2	31.7*	-3.3	0.5
O=C(CN1C(=O)c2ccccc2S1(=O)=O)c1ccc2c(c1)OCCCO2	2.2	5.7	-4.1	-0.1	-4.0	0.5
CCCCn1c(N)c(N(CCOC)C(=O)c2cccc(S(=O)(=O)N3CCCCCC3)c2)c(=O)[nH]c1=O	2.7	-0.2	3.6	-4.5	1.8	-2.0
O=C1N/C(=N\S(=O)(=O)Cc2ccccc2)S/C1=C/c1cc([N+](=O)[O-])ccc1O	-38.2	49.9*	-41.1	18.7	89.3*	40.3*
COc1ccc(C(=O)c2ccc(Br)cc2)cc1	-0.3	-0.6	5.9	-6.3	-0.8	-7.0
COc1ccc(CC(=O)Nc2ccc(S(=O)(=O)N3CCC(C)CC3)cc2)c(OC)c1	-1.9	9.2	-4.0	1.3	0.7	6.3
COc1ccc(CCNC(=O)CCCCC(=O)NCCc2ccc(OC)cc2)cc1	-2.2	-0.2	-0.9	0.1	-3.0	15.6

Compound activity: PubChem, The Scripps Research Institute Molecular Screening Center
